Measurements published in ChEMBL document CHEMBL1132923, “Substituted benzamide inhibitors of human rhinovirus 3C protease: structure-based design, synthesis, and biological evaluation” (J Med Chem, 2000).
pEC50, pKi: −log10 of the molar value. In brackets after ≈: the same amount, converted by molar mass. Activity calls are given as the source filed them. The rule behind the calls is not given here.

Columns and labels:
[1] = biological target: T1, Human rhinovirus A protease (Human rhinovirus sp.) (UniProt Q4U254); experiment: Irreversible inhibition of Human Rhinovirus (HRV-14) 3C Protease measured as inactivation constant; no inhibition
T1 sequence (whole entry): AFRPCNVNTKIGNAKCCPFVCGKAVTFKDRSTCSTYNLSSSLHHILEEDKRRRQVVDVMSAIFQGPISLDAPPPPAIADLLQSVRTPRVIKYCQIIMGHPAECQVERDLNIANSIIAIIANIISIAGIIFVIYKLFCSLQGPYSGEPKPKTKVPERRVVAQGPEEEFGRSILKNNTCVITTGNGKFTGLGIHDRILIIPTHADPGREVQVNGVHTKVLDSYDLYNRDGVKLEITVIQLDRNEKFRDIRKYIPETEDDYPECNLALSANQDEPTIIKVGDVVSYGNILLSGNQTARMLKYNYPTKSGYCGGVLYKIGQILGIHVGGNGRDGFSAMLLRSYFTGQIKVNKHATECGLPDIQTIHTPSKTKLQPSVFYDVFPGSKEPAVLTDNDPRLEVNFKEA
In short: (§1)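 For serotype 14 3C protease under irreversible inactivation, reactions were started by adding 50 nM enzyme to 1 µM FRET substrate plus typically three to five inhibitor concentrations, monitored continuously. First-order inactivation rate constants came from nonlinear regression when <20% substrate was consumed; otherwise data were corrected for substrate depletion. kobs/[I] was derived by the slope method.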

[2] = biological target: T2, Human rhinovirus A protease (Human rhinovirus sp., UniProt Q4U254); experiment: The compound was tested for binding affinity of Human Rhinovirus (HRV) 3C Protease.
T2 sequence (Q4U254 whole entry): T1 sequence (whole entry)
In short: (§2)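 Serotype 14 3C protease activity was followed by a fluorescence resonance energy transfer substrate assay, and reversible inhibition constants (Ki) were determined from it.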

[3] = biological target: T1, Human rhinovirus A protease (Human rhinovirus sp.); experiment: Irreversible inhibition of Human Rhinovirus (HRV-14) 3C Protease; conditions: Rhinovirus B; in short: as §1
[4] = biological target: T1, Human rhinovirus A protease (Human rhinovirus sp.); experiment: Irreversible inhibition of Human Rhinovirus (HRV-14) 3C Protease measured as inactivation constant; inhibition@ 25; conditions: concentration not given here
In short: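 FRET-based continuous fluorometric assay of 3C protease activity. Reactions were started by adding 50 nM 3CP to 1 µM substrate across three to five inhibitor concentrations. First-order inactivation rate constants were fitted by nonlinear regression at each concentration. kobs/[I] was taken by the slope method, with data adjusted for substrate depletion where needed.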

[5] = biological target: T2, Human rhinovirus A protease; experiment: Inhibition of Human Rhinovirus (HRV-14) 3C Protease; in short: as §2
[6] = biological target: T2, Human rhinovirus A protease; experiment: The compound was tested for reversible inhibition of Human Rhinovirus (HRV) 3C Protease.
[7] = system: HeLa; experiment: Antiviral activity using H1HeLa cells (ATCC) infected with HRV-14 (range); format: functional, cell-based; conditions: Homo sapiens
In short: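 H1-HeLa cells were grown in MEM with 10% FBS and infected with HRV-14 at moi 0.08, or mock-infected with medium. Cells were resuspended at 8 × 10^5 cells/mL with drug and read 2 days later by XTT/PMS formazan absorbance at 450/650 nm. EC50 is the concentration restoring formazan to 50% of drug-free uninfected cells. Values come from a single run or the mean of ≥2.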

[8] = system: HeLa; experiment: Antiviral activity measured as minimal inhibitory concentration using H1HeLa cells (ATCC) infected with HRV-14; format: functional; conditions: Homo sapiens
[9] = biological target: T1, Human rhinovirus A protease (Human rhinovirus sp.); experiment: The compound was tested for irreversible inhibition of Human Rhinovirus (HRV) 3C Protease.; in short: as §1

| Structure (SMILES) | K obs / 1 [3] [M⁻¹ s⁻¹] | other results |
| --- | --- | --- |
| CCOC(=O)/C=C/c1cccc(C(=O)O)c1 |  | K obs / 1 [1]: inactive |
| COc1ccc(C(=O)/C=C/c2cccc(C(N)=O)c2)cc1 |  | pKi [2]: 5.74 |
| NC(=O)c1cccc(/C=C/C(=O)c2ccccc2)c1 |  | pKi [2]: 6.40 |
| CCOC(=O)/C=C/c1cccc(C(N)=O)c1 | 52 |  |
| NC(=O)c1cccc(/C=C/C(=O)OCc2ccccc2)c1 | 25 |  |
| CCOC(=O)/C=C/c1cc(C(N)=O)ccc1C |  | inhibition [4]: 10% |
| NC(=O)c1cccc(/C=C/C(=O)OCCc2ccccc2)c1 | 83 |  |
| COC(=O)/C=C/c1cccc(C(N)=O)c1 | 28 |  |
| CCOC(=O)/C=C/c1cc(CSc2nnc(-c3ccccn3)o2)cc(C(N)=O)c1 | 286 |  |
| NC(=O)c1cccc(/C=C/C(=O)c2ccccn2)c1 |  | pKi [2]: 5.74 |
| CN(C)c1ccc(C(=O)/C=C/c2cccc(C(N)=O)c2)cc1 |  | pKi [2]: 5.05 |
| NC(=O)c1cccc(/C=C/C(=O)OCc2ccccn2)c1 | 57 |  |
| CCOC(=O)/C=C/c1cc(CO)cc(C(N)=O)c1 | 54 |  |
| CCOC(=O)/C=C/c1cc(CN2CCN(c3ncccn3)CC2)cc(C(N)=O)c1 | 163 |  |
| NC(=O)c1cccc(/C=C/C(=O)OCCO)c1 | 42 |  |
| CCOC(=O)/C=C/c1cc(O)cc(C(N)=O)c1 | 47 |  |
| NC(=O)c1cccc(/C=C/C(=O)c2ccco2)c1 |  | pKi [2]: 5.72 |
| NC(=O)c1cccc(C=O)c1 |  | pKi [5]: 3.98 |
| CCOC(=O)/C=C/c1cc(CN(CC)Cc2ccncc2)cc(C(N)=O)c1 | 96 |  |
| CCOC(=O)/C(C#N)=C/c1cccc(C(N)=O)c1 |  | pKi [6]: 5.82 |
| CCOC(=O)/C=C/c1cc(CN2CCN(c3ccccc3C#N)CC2)cc(C(N)=O)c1 | 139 |  |
| CCOC(=O)/C=C/c1cc(CN2CCN(c3ccccn3)CC2)cc(C(N)=O)c1 | 269 |  |
| CCOC(=O)/C=C/c1cc(CN2CCN(C(=O)OCC)CC2)cc(C(N)=O)c1 | 130 |  |
| NC(=O)c1ccc2c(c1)C=CC2=O |  | pKi [2]: 6.92 |
| CCOC(=O)c1ccc(OCCC2CCN(c3ccc(C)nn3)CC2)cc1 [PIRODAVIR] |  | pEC50 [7]: 7.70; MIC [8]: 0.03 µM (≈ 0.0111 µg/mL) |
| CCOC(=O)/C=C/c1ccc(OCc2ccccc2)c(C(N)=O)c1 |  | K obs / 1 [9]: 30 M⁻¹ s⁻¹ |
| CC(=O)/C=C/c1cccc(C(N)=O)c1 |  | pKi [2]: 4.60 |
